Source: ChEMBL document CHEMBL1137767, “2-(3-Aryl-2-propenoyl)-3-methylquinoxaline-1,4-dioxides: a novel cluster of tumor-specific cytotoxins which reverse multidrug resistance” (Bioorg Med Chem, 2009)
Activity calls are given as the source filed them. The rule behind the calls is not given here.

Key:
[1] = Growth inhibition of human Molt4/C8 cells after 3 days; assay type: functional, cell-based; details: MOLT-4, 72 h
Procedure, shortened: (§1)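 Human CEM and Molt 4/C8 T-lymphocytes were grown for three days with or without serial dilutions of the compound. IC50 is the concentration that inhibits cell growth by 50%.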

[2] = tested on: CCRF-CEM; assay: Growth inhibition of human CEM cells after 3 days; assay type: functional, cell-based; details: 72 h; procedure, shortened: as §1
[3] = biological target: T1, ATP-dependent translocase ABCB1 (Homo sapiens, UniProt P08183); assay: Reversal of P-glycoprotein-mediated multidrug resistance in human MDR1 gene transfected mouse L5178Y cells assessed as fluorescence activity ratio at 20 uM by rhodamine 123 accumulation assay; assay type: cell-based
T1 sequence (P08183 whole entry): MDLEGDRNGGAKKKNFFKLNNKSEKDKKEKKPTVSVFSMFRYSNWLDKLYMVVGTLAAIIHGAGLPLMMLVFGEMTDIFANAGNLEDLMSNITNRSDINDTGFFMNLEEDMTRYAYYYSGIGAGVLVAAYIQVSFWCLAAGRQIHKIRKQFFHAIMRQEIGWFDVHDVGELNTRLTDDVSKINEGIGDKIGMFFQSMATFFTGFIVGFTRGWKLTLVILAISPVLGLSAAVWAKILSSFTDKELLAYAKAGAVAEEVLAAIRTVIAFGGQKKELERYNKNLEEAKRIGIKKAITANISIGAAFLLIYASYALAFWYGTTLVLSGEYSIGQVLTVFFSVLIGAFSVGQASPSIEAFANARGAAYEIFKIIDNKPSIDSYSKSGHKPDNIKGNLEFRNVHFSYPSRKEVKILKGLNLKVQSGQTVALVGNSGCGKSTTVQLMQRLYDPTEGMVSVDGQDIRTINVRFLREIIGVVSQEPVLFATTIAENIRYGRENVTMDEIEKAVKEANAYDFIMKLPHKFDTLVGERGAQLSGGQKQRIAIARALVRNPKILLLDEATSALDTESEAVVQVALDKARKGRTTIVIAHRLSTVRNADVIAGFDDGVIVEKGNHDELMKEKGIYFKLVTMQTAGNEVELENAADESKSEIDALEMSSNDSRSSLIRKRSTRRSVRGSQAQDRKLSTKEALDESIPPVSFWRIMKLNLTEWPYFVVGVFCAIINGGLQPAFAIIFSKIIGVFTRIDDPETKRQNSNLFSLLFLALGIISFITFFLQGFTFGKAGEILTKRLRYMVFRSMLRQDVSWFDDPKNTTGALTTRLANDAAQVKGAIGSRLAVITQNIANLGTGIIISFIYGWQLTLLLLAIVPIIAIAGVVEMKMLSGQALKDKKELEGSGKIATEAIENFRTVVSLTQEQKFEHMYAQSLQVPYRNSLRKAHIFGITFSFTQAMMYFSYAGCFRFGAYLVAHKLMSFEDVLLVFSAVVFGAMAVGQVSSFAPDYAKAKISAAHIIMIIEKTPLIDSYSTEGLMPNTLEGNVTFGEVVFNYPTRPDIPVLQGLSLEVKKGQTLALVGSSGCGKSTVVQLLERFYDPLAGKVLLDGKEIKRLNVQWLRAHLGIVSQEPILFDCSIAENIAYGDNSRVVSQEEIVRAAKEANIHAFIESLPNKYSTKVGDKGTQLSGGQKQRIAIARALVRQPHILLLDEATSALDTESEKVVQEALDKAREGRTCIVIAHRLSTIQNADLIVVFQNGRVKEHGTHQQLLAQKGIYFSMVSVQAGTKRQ
Procedure, shortened: (§2)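 Murine L-5178Y lymphoma cells transfected with human MDR1 gene (P-gp-overexpressing), alongside parental cells, treated or untreated with compound; rhodamine 123 accumulation measured by fluorescence; FAR = ratio of fluorescence intensity in treated versus untreated cells, values above 1 taken as MDR reversal.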

[4] = biological target: T1, ATP-dependent translocase ABCB1; assay: Reversal of P-glycoprotein-mediated multidrug resistance in human MDR1 gene transfected mouse L5178Y cells assessed as fluorescence activity ratio at 200 uM by rhodamine 123 accumulation assay; assay type: cell-based; procedure, shortened: as §2
[5] = Cytotoxicity against human HGF cells after 48 hrs; assay type: cell-based
[6] = Cytotoxicity against human HPC cells after 48 hrs; assay type: cell-based
[7] = Cytotoxicity against human HPLF cells after 48 hrs; assay type: cell-based
[8] = tested on: HL-60; assay: Cytotoxicity against human HL60 cells after 48 hrs; assay type: functional; details: HL-60, 48 h
[9] = tested on: HSC-2; assay: Cytotoxicity against human HSC2 cells after 48 hrs; assay type: functional; details: HSC-2, 48 h
[10] = tested on: HSC-3; assay: Cytotoxicity against human HSC3 cells after 48 hrs; assay type: functional; details: HSC-3, 48 h
[11] = tested on: HSC-4; assay: Cytotoxicity against human HSC4 cells after 48 hrs; assay type: functional; details: HSC-4, 48 h
[12] = tested on: CCRF-CEM; assay: Growth inhibition of human CCRF-CEM cells at 10 uM; assay type: functional, cell-based
Procedure, shortened: (§3)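 Human tumor cell line panel (59 lines across leukemia, melanoma, non-small cell lung, colon, CNS, ovarian, renal, prostate, breast) treated at a single 10 uM concentration; growth inhibition recorded per line.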

[13] = tested on: HL-60; assay: Growth inhibition of human HL60 cells at 10 uM; assay type: functional, cell-based; procedure, shortened: as §3
[14] = tested on: K562; assay: Growth inhibition of human K562 cells at 10 uM; assay type: functional, cell-based; procedure, shortened: as §3
[15] = tested on: RPMI8266; assay: Growth inhibition of human […] cells at 10 uM; assay type: functional, cell-based; procedure, shortened: as §3
[16] = tested on: A549; assay: Growth inhibition of human A549 cells at 10 uM; assay type: functional, cell-based; procedure, shortened: as §3
[17] = tested on: EKVX; assay: Growth inhibition of human EKVX cells at 10 uM; assay type: functional, cell-based; procedure, shortened: as §3
[18] = tested on: HOP-92; assay: Growth inhibition of human HOP92 cells at 10 uM; assay type: functional, cell-based; procedure, shortened: as §3
[19] = tested on: NCI-H23; assay: Growth inhibition of human NCI-H23 cells at 10 uM; assay type: functional, cell-based; procedure, shortened: as §3
[20] = tested on: NCI-H460; assay: Growth inhibition of human NCI-H460 cells at 10 uM; assay type: functional, cell-based; procedure, shortened: as §3
[21] = tested on: NCI-H522; assay: Growth inhibition of human NCI-H522 cells at 10 uM; assay type: functional, cell-based; procedure, shortened: as §3
[22] = tested on: HCC 2998; assay: Growth inhibition of human HCC2998 cells at 10 uM; assay type: functional, cell-based; procedure, shortened: as §3
[23] = tested on: HCT-116; assay: Growth inhibition of human HCT116 cells at 10 uM; assay type: functional, cell-based; procedure, shortened: as §3
[24] = tested on: HCT-15; assay: Growth inhibition of human HCT15 cells at 10 uM; assay type: functional, cell-based; procedure, shortened: as §3
[25] = tested on: SW-620; assay: Growth inhibition of human SW620 cells at 10 uM; assay type: functional, cell-based; procedure, shortened: as §3
[26] = tested on: SF-295; assay: Growth inhibition of human SF295 cells at 10 uM; assay type: functional, cell-based; procedure, shortened: as §3
[27] = tested on: SNB-75; assay: Growth inhibition of human SNB75 cells at 10 uM; assay type: functional, cell-based; procedure, shortened: as §3
[28] = tested on: U-251; assay: Growth inhibition of human U251 cells at 10 uM; assay type: functional, cell-based; procedure, shortened: as §3
[29] = tested on: LOX IMVI; assay: Growth inhibition of human LOXIMVI cells at 10 uM; assay type: functional, cell-based; procedure, shortened: as §3
[30] = tested on: M14; assay: Growth inhibition of human M14 cells at 10 uM; assay type: functional, cell-based; procedure, shortened: as §3
[31] = tested on: UACC-62; assay: Growth inhibition of human UACC62 cells at 10 uM; assay type: functional, cell-based; procedure, shortened: as §3
[32] = tested on: IGROV-1; assay: Growth inhibition of human IGROV1 cells at 10 uM; assay type: functional, cell-based; procedure, shortened: as §3
[33] = tested on: OVCAR-3; assay: Growth inhibition of human OVCAR-3 cells at 10 uM; assay type: functional, cell-based; procedure, shortened: as §3
[34] = tested on: OVCAR-4; assay: Growth inhibition of human OVCAR4 cells at 10 uM; assay type: functional, cell-based; procedure, shortened: as §3
[35] = tested on: OVCAR-8; assay: Growth inhibition of human OVCAR8 cells at 10 uM; assay type: functional, cell-based; procedure, shortened: as §3
[36] = tested on: A498; assay: Growth inhibition of human A498 cells at 10 uM; assay type: functional, cell-based; procedure, shortened: as §3
[37] = tested on: CAKI-1; assay: Growth inhibition of human Caki1 cells at 10 uM; assay type: functional, cell-based; procedure, shortened: as §3
[38] = tested on: RXF 393; assay: Growth inhibition of human RXF393 cells at 10 uM; assay type: functional, cell-based; procedure, shortened: as §3
[39] = tested on: UO-31; assay: Growth inhibition of human UO31 cells at 10 uM; assay type: functional, cell-based; procedure, shortened: as §3
[40] = tested on: PC-3; assay: Growth inhibition of human PC3 cells at 10 uM; assay type: functional, cell-based; procedure, shortened: as §3
[41] = tested on: DU-145; assay: Growth inhibition of human DU145 cells at 10 uM; assay type: functional, cell-based; procedure, shortened: as §3
[42] = tested on: MCF7; assay: Growth inhibition of human MCF7 cells at 10 uM; assay type: functional, cell-based; procedure, shortened: as §3
[43] = tested on: NCI/ADR-RES; assay: Growth inhibition of human NCI/ADR-RES cells at 10 uM; assay type: functional, cell-based; procedure, shortened: as §3
[44] = tested on: MDA-MB-468; assay: Growth inhibition of human MDA-MB-468 cells at 10 uM; assay type: functional, cell-based; procedure, shortened: as §3
[45] = tested on: Hs-578T; assay: Growth inhibition of human Hs 578T cells at 10 uM; assay type: functional, cell-based; procedure, shortened: as §3
[46] = tested on: MDA-MB-435; assay: Growth inhibition of human MDA-MB-435 cells at 10 uM; assay type: functional, cell-based; procedure, shortened: as §3
[47] = tested on: T47D; assay: Growth inhibition of human T47D cells at 10 uM; assay type: functional, cell-based; procedure, shortened: as §3

Cc1c(C(=O)/C=C/c2cccc([N+](=O)[O-])c2)[n+]([O-])c2ccccc2[n+]1[O-]
IC50 [1]: 16.3 µM
IC50 [2]: 15.8 µM
Ratio [3]: 1.89
Ratio [4]: 3.75
CC50 at 48 h [5]: 47 µM
CC50 at 48 h [6]: 46 µM
CC50 at 48 h [7]: 18 µM
CC50 [8]: 62 µM
CC50 [9]: 34 µM
CC50 [10]: 122 µM
CC50 [11]: 54 µM

Cc1ccc(/C=C/C(=O)c2c(C)[n+]([O-])c3ccccc3[n+]2[O-])cc1
IC50 [1]: 8.4 µM
IC50 [2]: 22.4 µM
Ratio [3]: 9.79
Ratio [4]: 27.2
CC50 at 48 h [5]: 32 µM
CC50 at 48 h [6]: 40 µM
CC50 at 48 h [7]: 23 µM
CC50 [8]: 4.1 µM
CC50 [9]: 8.4 µM
CC50 [10]: 14 µM
CC50 [11]: 11 µM

Cc1c(C(=O)/C=C/c2ccc(F)cc2)[n+]([O-])c2ccccc2[n+]1[O-]
IC50 [1]: 6.4 µM
IC50 [2]: 10 µM
Ratio [3]: 4.81
Ratio [4]: 25.8
CC50 at 48 h [5]: 31 µM
CC50 at 48 h [6]: 48 µM
CC50 at 48 h [7]: 20 µM
CC50 [8]: 4.6 µM
CC50 [9]: 6.2 µM
CC50 [10]: 7.7 µM
CC50 [11]: 8.1 µM
growth inhibition (GI) [12]: Active
growth inhibition (GI) [13]: Active
growth inhibition (GI) [14]: Active
growth inhibition (GI) [15]: Active
growth inhibition (GI) [16]: Active
growth inhibition (GI) [17]: Active
growth inhibition (GI) [18]: Active
growth inhibition (GI) [19]: Active
growth inhibition (GI) [20]: Active
growth inhibition (GI) [21]: Active
growth inhibition (GI) [22]: Active
growth inhibition (GI) [23]: Active
growth inhibition (GI) [24]: Active
growth inhibition (GI) [25]: Active
growth inhibition (GI) [26]: Active
growth inhibition (GI) [27]: Active
growth inhibition (GI) [28]: Active
growth inhibition (GI) [29]: Active
growth inhibition (GI) [30]: Active
growth inhibition (GI) [31]: Active
growth inhibition (GI) [32]: Active
growth inhibition (GI) [33]: Active
growth inhibition (GI) [34]: Active
growth inhibition (GI) [35]: Active
growth inhibition (GI) [36]: Active
growth inhibition (GI) [37]: Active
growth inhibition (GI) [38]: Active
growth inhibition (GI) [39]: Active
growth inhibition (GI) [40]: Active
growth inhibition (GI) [41]: Active
growth inhibition (GI) [42]: Active
growth inhibition (GI) [43]: Active
growth inhibition (GI) [44]: Active
growth inhibition (GI) [45]: Active
growth inhibition (GI) [46]: Active
growth inhibition (GI) [47]: Active

COc1ccc(/C=C/C(=O)c2c(C)[n+]([O-])c3ccccc3[n+]2[O-])cc1OC
IC50 [1]: 18.5 µM
IC50 [2]: 19.2 µM
Ratio [3]: 5.01
Ratio [4]: 23
CC50 at 48 h [5]: 117 µM
CC50 at 48 h [6]: 142 µM
CC50 at 48 h [7]: 156 µM
CC50 [8]: 14 µM
CC50 [9]: 25 µM
CC50 [10]: 31 µM
CC50 [11]: 38 µM
growth inhibition (GI) [12]: Active
growth inhibition (GI) [13]: Active
growth inhibition (GI) [14]: Active
growth inhibition (GI) [15]: Active
growth inhibition (GI) [16]: Active
growth inhibition (GI) [17]: Active
growth inhibition (GI) [18]: Active
growth inhibition (GI) [19]: Active
growth inhibition (GI) [20]: Active
growth inhibition (GI) [21]: Active
growth inhibition (GI) [22]: Active
growth inhibition (GI) [23]: Active
growth inhibition (GI) [24]: Active
growth inhibition (GI) [25]: Active
growth inhibition (GI) [26]: Active
growth inhibition (GI) [27]: Active
growth inhibition (GI) [28]: Active
growth inhibition (GI) [29]: Active
growth inhibition (GI) [30]: Active
growth inhibition (GI) [31]: Active
growth inhibition (GI) [32]: Active
growth inhibition (GI) [33]: Active
growth inhibition (GI) [34]: Active
growth inhibition (GI) [35]: Active
growth inhibition (GI) [36]: Active
growth inhibition (GI) [37]: Active
growth inhibition (GI) [38]: Active
growth inhibition (GI) [39]: Active
growth inhibition (GI) [40]: Active
growth inhibition (GI) [41]: Active
growth inhibition (GI) [42]: Active
growth inhibition (GI) [43]: Active
growth inhibition (GI) [44]: Active
growth inhibition (GI) [45]: Active
growth inhibition (GI) [46]: Active
growth inhibition (GI) [47]: Active

Cc1c(C(=O)/C=C/c2ccc(Cl)c(Cl)c2)[n+]([O-])c2ccccc2[n+]1[O-]
IC50 [1]: 10.1 µM
IC50 [2]: 15.4 µM
Ratio [3]: 4.42
Ratio [4]: 11.9
CC50 at 48 h [5]: 29 µM
CC50 at 48 h [6]: 13 µM
CC50 at 48 h [7]: 5.7 µM
CC50 [8]: 27 µM
CC50 [9]: 17 µM
CC50 [10]: 84 µM
CC50 [11]: 15 µM

Cc1c(C(=O)/C=C/c2ccc([N+](=O)[O-])cc2)[n+]([O-])c2ccccc2[n+]1[O-]
IC50 [1]: 261 µM
IC50 [2]: 164 µM
Ratio [3]: 1.28
Ratio [4]: 2.25
CC50 at 48 h [5]: 57 µM
CC50 at 48 h [6]: > 400 µM
CC50 at 48 h [7]: 91 µM
CC50 [8]: 262 µM
CC50 [9]: 55 µM
CC50 [10]: > 400 µM
CC50 [11]: 73 µM
